In the library only some 3.3% were active in any assay of this set; here they are far more common.
ABHD4 inh – inhibits mouse alpha/beta hydrolase domain 4; Q8VD66; purified mABHD4, FP-Rh probe fluorescence polarization; inhibition, % at 8.92 µM; actives 0.54% (n = 370,000);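 active = inhibition exceeding the mean over every tested compound plus 3 SD, cut at about 30% in these data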;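 also: 0% = plate median of compound wells and 100% = S159A mutant with DMSO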
Target sequence (Q8VD66 whole entry, looked up, the tested form may be a part): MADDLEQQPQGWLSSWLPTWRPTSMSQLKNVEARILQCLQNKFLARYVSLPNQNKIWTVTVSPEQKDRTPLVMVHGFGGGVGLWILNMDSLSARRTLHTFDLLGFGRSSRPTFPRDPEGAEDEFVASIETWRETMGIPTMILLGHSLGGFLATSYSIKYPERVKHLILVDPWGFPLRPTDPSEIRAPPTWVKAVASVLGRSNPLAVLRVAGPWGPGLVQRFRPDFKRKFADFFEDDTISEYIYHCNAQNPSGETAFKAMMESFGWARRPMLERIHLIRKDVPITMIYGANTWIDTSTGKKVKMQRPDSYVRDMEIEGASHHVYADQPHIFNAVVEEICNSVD
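System: mouse ABHD4 enzyme, wild type / Medium: HEPES pH 7.0, NaCl, Pluronic buffer / Reagent: FP-Rh activity-based fluorescent probe / Control set: S159A mutant high control, sample median low control / Detection: fluorescence polarization with parallel and perpendicular emission, 525/598 nm / Schedule: 45 min + 60 min at 25 °C / Compound dosing: 8.92 µM, single dose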
PRMT1 inh – inhibitors of human PRMT1 | Q99873 | recombinant PRMT1, activity-based probe fluorescence polarization | inhibition, % at 2.79 µM | actives 1.3% (n = 370,000);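 active = inhibition above about 21% made by adding two undisclosed values, limit read from the data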
rCAG binder – r(CAG) repeat RNA binding. actives 1.3% (n = 370,000). TO-PRO-1 dye displacement fluorescence. inhibition, % at 3 µM. AID 651821;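 active = inhibition above the plate cutoff, the mean of all test compounds on that plate plus 3 SD, cut at about 35% in these data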;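 also: 0% = DMSO alone and 100% = 100 µM mitoxantrone as full dye displacement; higher means more dye released from RNA so lower well fluorescence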
SIAE primary – blocks human sialic acid acetylesterase. inhibition, % at 9.66 µM. SIAE FP-Rh probe binding, fluorescence polarization. Q9HAT2. AID 1053197. actives 0.69% (n = 370,000);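 active = inhibition above a cutoff: mean of compounds within the control limits plus 3 SD of those, cut at about 17% in these data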;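 also: 0% = plate median of compound wells and 100% = probe without SIAE protein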
HTRA1 inh – HTRA1 (human) protease inhibition | recombinant HTRA1, FP-rhodamine activity-based probe, fluorescence polarization | actives 0.5% (n = 340,000) | inhibition, % at 5.96 µM; in the data active = inhibition above about 36%;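 also: 0% = enzyme with DMSO and 100% = wells lacking enzyme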
rCAG binder conf – r(CAG) RNA repeat binding, confirmation. shares compounds with rCAG binder. TO-PRO-1 dye displacement fluorescence. inhibition, % at 3 µM. actives 70% (n = 4,300);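 active = inhibition above a per-plate cutoff, the mean inhibition of sample wells plus 3 SD, cut at about 35% in these data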;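 also: loss of TO-PRO-1 fluorescence as compound displaces dye from 1x1 AA loop RNA; 0% = DMSO only wells and 100% = 100 µM mitoxantrone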
dCAG dye counter – counter-screen for rCAG RNA binders: DNA CAG dye complex inhibitors. shares compounds with rCAG binder. d(CAG) DNA oligo TO-PRO-1 dye displacement, fluorescence. inhibition, % at 3 µM. actives 94% (n = 4,300). AID 652068;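 active = inhibition above its plate's cutoff, the mean test-well inhibition plus 3 SD, cut at about 4.8% in these data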;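 also: 0% = DNA dye mix with DMSO and 100% = 100 µM mitoxantrone; hits displace the dye from DNA and so lower well fluorescence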
* = called active by the depositor; x = no result shown.

SMILES | ABHD4 inh | PRMT1 inh | rCAG binder | SIAE primary | HTRA1 inh | rCAG binder conf | dCAG dye counter
O=C1CC(c2ccc(O)c(O)c2)Oc2c1ccc(O)c2O (stereo unspecified) | 28 | 37* | 48* | 11 | 34 | 49* | 21*
O=C(Nc1cccc(C(F)(F)F)c1)Nc1ccc(N2CCCC2)c(S(=O)(=O)Nc2ccccc2Cl)c1 | -15 | -1 | 46* | -25 | -3 | 34 | 18*
CC[C@@H]1C=C(C(=O)O)[C@H](c2cccc(C)c2)N1S(=O)(=O)c1ccc(C)cc1 | 0 | 4 | 7 | 4 | -4 | x | x
CCCCNC(=O)C1(C)CCCCN1C(=O)c1cc(-c2ccccc2)cs1 (stereo unspecified) | -4 | 0 | 2 | -2 | x | x | x
O=C(CSc1nc2cc(C(=O)O)ccc2c(=O)n1-c1ccc(F)cc1)Nc1ccc(F)c(F)c1F | -12 | 2 | 39* | 0 | -7 | 15 | 3
CCc1nnc(NS(=O)(=O)c2ccc(NC(=O)c3cccc(Br)c3)cc2)s1 | -44 | 8 | 73* | -11 | -72 | 53* | 19*
CCOc1ccccc1C(=O)NCC(=O)N1CCC(C)CC1 | 2 | -1 | 1 | 4 | 13 | x | x
CC(=O)c1c(C)[nH]c(C(=O)NCc2ccc(F)cc2)c1C | 1 | -1 | -3 | 0 | -7 | x | x
Cc1csc(=O)n1CC(=O)OCC(=O)c1c(N)n(CC(C)C)c(=O)n(C)c1=O | -5 | -3 | -1 | 0 | -3 | x | x
Cc1ccc(C(=O)Nc2ccc(S(=O)(=O)Nc3cnc4ccccc4n3)cc2)cc1 | -7 | 5 | 43* | -5 | -16 | 34 | 12*
O=C(NCC1CCN(C(=O)C(=O)c2cccs2)CC1)c1ccncc1 | 0 | -5 | 2 | 5 | x | x | x
CC(=O)Nc1ccc2c(c1)CCc1ccccc1-2 | 6 | 3 | -1 | 4 | 0 | x | x
O=C(O)c1cccnc1SC1CC(=O)N(c2ccccc2)C1=O (stereo unspecified) | 4 | 0 | 0 | 2 | -1 | x | x
COC(=O)[C@H](CC(C)C)NC(=O)NCCCc1ccccc1 | -3 | 2 | 48* | -2 | 17 | 1 | -2
CCCCc1c(O)nc(SCC(=O)N2CCCCC2)n(-c2ccccc2C)c1=O | 0 | 8 | 1 | 1 | 7 | x | x
CCn1c(SCC(=O)NN=Cc2cccc(OCc3ccccc3)c2)nnc1-c1ccc(OC)c(OC)c1 | -6 | -3 | 5 | -2 | x | x | x
Cc1sc(NC(=O)C2CCCCC2C(=O)O)c(C(N)=O)c1-c1ccc(C(C)C)cc1 (stereo unspecified) | 1 | 2 | 37* | 1 | -10 | 54* | 16*
CC1CCc2c(sc(NC(=O)COC(=O)c3ccc(O)cc3)c2C#N)C1 (stereo unspecified) | -29 | 7 | 39* | -15 | -36 | 37* | 19*
CCOC(=O)c1c(C)[nH]c(C(=O)OCC(O)=C(C#N)c2nc3ccccc3[nH]2)c1C | 7 | 4 | 42* | 1 | 2 | 31 | 14*
Fc1cccc(F)c1Cn1ccc2ccc(-c3ccc4ccn(Cc5c(F)cccc5F)c4c3)cc21 | 4 | -1 | 4 | -1 | x | x | x
CC(OC(=O)Cc1c(F)cccc1Cl)C(=O)NC1CCCCC1C (stereo unspecified) | 4 | -6 | -3 | -5 | 12 | x | x
CCC[C@H]1[C@@H](NC(=O)c2cccc(N(C)C)c2)CC[C@@]23CCCN2C(=O)CCC[C@@H]13 | 4 | -1 | x | 4 | x | x | x
CCCCOC(=O)Nc1ccc(S(=O)(=O)Nc2nc(C)cc(C)n2)cc1 | 7 | 2 | 3 | -6 | 1 | x | x

Screening data from PubChem.
